Experimental data from ChEMBL document CHEMBL3286279, “The synthesis and biological evaluation of new DNA-directed alkylating agents, phenyl N-mustard-4-anilinoquinoline conjugates containing a urea linker” (Eur J Med Chem, 2014).
Active and inactive are the calls of the source. No cut-off for these calls is given here.

Key:
HCT-116 = experiment: Cytotoxicity against human HCT116 cells after 72 hrs by AlamarBlue assay; format: functional, cell-based; details: HCT-116, 72 h
Procedure, shortened: (§1)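 Growth inhibition read by alamarBlue. After reagent addition, plates were held 6 h at 37 °C and absorbance read at 570 and 600 nm. IC50 was derived from dose-response curves over 6 or 7 drug concentrations by the median-effect method. Values are mean and STDEV of three to six independent experiments.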

[1] = Cytotoxicity against human H460 cells after 72 hrs by AlamarBlue assay; format: functional, cell-based; details: NCI-H460, 72 h; procedure, shortened: as §1
CCRF-CEM [2] = experiment: Ratio of IC50 for human vinblastine-resistant CCRF-CEM cells to IC50 for human CCRF-CEM cells; format: functional
Procedure, shortened: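 Ratio of alamarBlue IC50 values, determined in the CCRF-CEM/VBL vinblastine-resistant subline and in the parental CCRF-CEM line.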

[3] = Cytotoxicity against human H1299 cells after 72 hrs by AlamarBlue assay; format: functional, cell-based; details: NCI-H1299, 72 h; procedure, shortened: as §1
PC-3 = experiment: Cytotoxicity against human PC3 cells after 72 hrs by AlamarBlue assay; format: functional, cell-based; details: PC-3, 72 h; procedure, shortened: as §1
CCRF-CEM [4] = experiment: Cytotoxicity against human vinblastine-resistant CCRF-CEM cells after 72 hrs by AlamarBlue assay; format: functional, cell-based; procedure, shortened: as §1
CCRF-CEM [5] = experiment: Cytotoxicity against human CCRF-CEM cells after 72 hrs by AlamarBlue assay; format: functional, cell-based; procedure, shortened: as §1
[6] = Induction of DNA cross-linking activity in pEGFP-N1 DNA (unknown origin) at 20 uM after 2 hrs by alkaline agarose gel shift assay
Procedure, shortened: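 pEGFP-N1 plasmid DNA incubated with compound at 1, 10 or 20 µM in binding buffer (30 mM NaCl/10 mM sodium phosphate pH 7.4, 10 mM EDTA) for 2 h at 37 °C. DNA then linearized with BamHI for 6 h, ethanol-precipitated and run on alkaline agarose gel. Cross-linked double-stranded DNA was scored against single-stranded DNA. Melphalan (1 and 10 µM) was the positive control.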

NCI-H460 [7] = experiment: Induction of apoptosis in human H460 cells assessed as early apoptotic cells at 2 uM after 24 hrs using Annexin V/propidium iodide staining by flow cytometry (reference value: 2%); format: functional
NCI-H460 [8] = experiment: Induction of apoptosis in human H460 cells assessed as necrotic cells at 2 uM after 24 hrs using Annexin V/propidium iodide staining by flow cytometry (reference value: 0.6%); format: functional
[9] = Cell cycle arrest in human H460 cells assessed as accumulation at sub-G1 phase at 2 uM after 24 hrs using propidium iodide staining by flow cytometry; format: functional, cell-based; details: NCI-H460
Procedure, shortened: (§2)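 H460 cells exposed to 0.25, 0.5, 1 or 2 µM for 24 h, then stained with […] propidium iodide in PBS with 0.1 mg/mL RNase A and 1% Triton X-100. DNA content and phase distribution read by flow cytometry. Values are the mean of 3 independent experiments.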

NCI-H460 [10] = experiment: Induction of apoptosis in human H460 cells assessed as late apoptotic cells at 2 uM after 48 hrs using Annexin V/propidium iodide staining by flow cytometry (reference value: 7%); format: functional
NCI-H460 [11] = experiment: Induction of apoptosis in human H460 cells assessed as necrotic cells at 2 uM after 72 hrs using Annexin V/propidium iodide staining by flow cytometry (reference value: 0.6%); format: functional
NCI-H460 [12] = experiment: Induction of apoptosis in human H460 cells assessed as early apoptotic cells at 2 uM after 48 hrs using Annexin V/propidium iodide staining by flow cytometry (reference value: 2%); format: functional
NCI-H460 [13] = experiment: Induction of apoptosis in human H460 cells assessed as necrotic cells at 2 uM after 48 hrs using Annexin V/propidium iodide staining by flow cytometry (reference value: 0.6%); format: functional
[14] = Cell cycle arrest in human H460 cells assessed as accumulation at G2/M phase after 24 hrs using propidium iodide staining by flow cytometry; format: functional, cell-based; details: NCI-H460; procedure, shortened: as §2
NCI-H460 [15] = experiment: Induction of apoptosis in human H460 cells assessed as late apoptotic cells at 2 uM after 24 hrs using Annexin V/propidium iodide staining by flow cytometry (reference value: 7%); format: functional
[16] = Cell cycle arrest in human H460 cells assessed as accumulation at G1 phase after 24 hrs using propidium iodide staining by flow cytometry; format: functional, cell-based; details: NCI-H460; procedure, shortened: as §2
NCI-H460 [17] = experiment: Induction of apoptosis in human H460 cells assessed as early apoptotic cells at 2 uM after 72 hrs using Annexin V/propidium iodide staining by flow cytometry (reference value: 2%); format: functional
NCI-H460 [18] = experiment: Induction of apoptosis in human H460 cells assessed as late apoptotic cells at 2 uM after 72 hrs using Annexin V/propidium iodide staining by flow cytometry (reference value: 7%); format: functional

Row | SMILES | IC50 (HCT-116) | IC50 [1] | Ratio IC50 (CCRF-CEM [2]) | IC50 [3] | IC50 (PC-3) | IC50 (CCRF-CEM [4]) | IC50 (CCRF-CEM [5]) | Activity [6] | Activity (NCI-H460 [7]) | Activity (NCI-H460 [8]) | Activity [9] | Activity (NCI-H460 [10]) | Activity (NCI-H460 [11]) | Activity (NCI-H460 [12]) | Activity (NCI-H460 [13]) | Activity [14] | Activity (NCI-H460 [15]) | Activity [16] | Activity (NCI-H460 [17]) | Activity (NCI-H460 [18])
1 | COc1cc(Nc2cc(C)nc3ccc(NC(=O)Nc4ccc(N(CCCl)CCCl)cc4)cc23)cc(OC)c1OC | 1.81 µM | 3.74 µM | >125 | 2.54 µM | 3.46 µM | > 100 µM | 0.8 µM | – | – | – | – | – | – | – | – | – | – | – | – | –
2 | CNc1cc(C)nc2ccc(NC(=O)Nc3ccc(N(CCCl)CCCl)cc3)cc12 | 1.28 µM | 9.37 µM | >256 | 5.4 µM | 2.51 µM | > 100 µM | 0.39 µM | – | – | – | – | – | – | – | – | – | – | – | – | –
3 | COc1cccc(Nc2cc(-c3ccccc3)nc3ccc(NC(=O)Nc4ccc(N(CCCl)CCCl)cc4)cc23)c1 | 1.35 µM | 1.89 µM | 3.43 | 2.13 µM | 2.21 µM | 2.71 µM | 0.79 µM | – | – | – | – | – | – | – | – | – | – | – | – | –
4 | Cc1cc(Nc2ccccc2)c2cc(NC(=O)Nc3ccc(N(CCCl)CCCl)cc3)ccc2n1 | 0.83 µM | 1.37 µM | 26.15 | 1.73 µM | 1.49 µM | 11.5 µM | 0.44 µM | – | – | – | – | – | – | – | – | – | – | – | – | –
5 | Cc1cc(Nc2ccc(Cl)cc2)c2cc(NC(=O)Nc3ccc(N(CCCl)CCCl)cc3)ccc2n1 | 0.77 µM | 0.84 µM | 11.21 | 1.31 µM | 1.36 µM | 8.18 µM | 0.73 µM | – | – | – | – | – | – | – | – | – | – | – | – | –
6 | Cc1cc(Nc2ccc(F)c(Cl)c2)c2cc(NC(=O)Nc3ccc(N(CCCl)CCCl)cc3)ccc2n1 | 0.83 µM | 1.4 µM | 18.2 | 1.07 µM | 1.78 µM | 9.83 µM | 0.54 µM | – | – | – | – | – | – | – | – | – | – | – | – | –
7 | O=C(Nc1ccc(N(CCCl)CCCl)cc1)Nc1ccc2nc(-c3ccccc3)cc(Nc3ccc(F)c(Cl)c3)c2c1 | 3.58 µM | 7.81 µM | 2.59 | 5.39 µM | 8.86 µM | 7.07 µM | 2.72 µM | – | – | – | – | – | – | – | – | – | – | – | – | –
8 | O=C(Nc1ccc(N(CCCl)CCCl)cc1)Nc1ccc2nc(-c3ccccc3)cc(Nc3cccc(Cl)c3)c2c1 | 3.69 µM | 2.26 µM | 2.19 | 2.35 µM | 2.13 µM | 4.55 µM | 2.07 µM | – | – | – | – | – | – | – | – | – | – | – | – | –
9 | CC[C@]1(O)C[C@@H]2CN(CCc3c([nH]c4ccccc34)[C@@](C(=O)OC)(c3cc4c(cc3OC)N(C)[C@H]3[C@@](O)(C(=O)OC)[C@H](OC(C)=O)[C@]5(CC)C=CCN6CC[C@]43[C@@H]65)C2)C1 [VINBLASTINE] | – | – | 300 | – | – | 0.87 µM | 0.0029 µM | – | – | – | – | – | – | – | – | – | – | – | – | –
10 | C#Cc1cccc(Nc2cc(C)nc3ccc(NC(=O)Nc4ccc(N(CCCl)CCCl)cc4)cc23)c1 | 0.59 µM | 0.7 µM | 9.55 | 1.13 µM | 1.17 µM | 4.49 µM | 0.47 µM | – | – | – | – | – | – | – | – | – | – | – | – | –
11 | Cc1cccc(Nc2cc(-c3ccccc3)nc3ccc(NC(=O)Nc4ccc(N(CCCl)CCCl)cc4)cc23)c1 | 1.8 µM | 2.09 µM | 2.25 | 1.42 µM | 1.23 µM | 4.15 µM | 1.84 µM | – | – | – | – | – | – | – | – | – | – | – | – | –
12 | Cc1cc(Nc2cccc(Cl)c2)c2cc(NC(=O)Nc3ccc(N(CCCl)CCCl)cc3)ccc2n1 | 0.56 µM | 1.03 µM | 12.81 | 0.88 µM | 1.27 µM | 7.56 µM | 0.59 µM | – | – | – | – | – | – | – | – | – | – | – | – | –
13 | Cc1cc(Nc2ccc(Br)cc2)c2cc(NC(=O)Nc3ccc(N(CCCl)CCCl)cc3)ccc2n1 | 0.8 µM | 0.91 µM | 18.33 | 1.35 µM | 1.75 µM | 9.53 µM | 0.52 µM | – | – | – | – | – | – | – | – | – | – | – | – | –
14 | Cc1cc(Nc2cccc(C(F)(F)F)c2)c2cc(NC(=O)Nc3ccc(N(CCCl)CCCl)cc3)ccc2n1 | 0.62 µM | 0.85 µM | 10.1 | 1.48 µM | 1.42 µM | 5.96 µM | 0.59 µM | – | – | – | – | – | – | – | – | – | – | – | – | –
15 | Cc1cccc(Nc2cc(C)nc3ccc(NC(=O)Nc4ccc(N(CCCl)CCCl)cc4)cc23)c1 | 0.49 µM | 0.92 µM | 15 | 1.05 µM | 1.29 µM | 5.85 µM | 0.39 µM | Active | – | – | – | – | – | – | – | – | – | – | – | –
16 | Cc1cc(Nc2cccc(F)c2)c2cc(NC(=O)Nc3ccc(N(CCCl)CCCl)cc3)ccc2n1 | 0.74 µM | 0.86 µM | 13.68 | 1.09 µM | 1.49 µM | 9.58 µM | 0.7 µM | – | – | – | – | – | – | – | – | – | – | – | – | –
17 | Cc1cc(Nc2ccc(F)c(Br)c2)c2cc(NC(=O)Nc3ccc(N(CCCl)CCCl)cc3)ccc2n1 | 0.63 µM | 0.82 µM | 25.45 | 1.28 µM | 1.32 µM | 10.2 µM | 0.4 µM | – | – | – | – | – | – | – | – | – | – | – | – | –
18 | COc1cccc(Nc2cc(C)nc3ccc(NC(=O)Nc4ccc(N(CCCl)CCCl)cc4)cc23)c1 | 0.62 µM | 1.83 µM | 15.07 | 1.32 µM | 2.38 µM | 4.22 µM | 0.28 µM | Active | – | – | – | – | – | – | – | – | – | – | – | –
19 | Cc1cc(Nc2cccc(Br)c2)c2cc(NC(=O)Nc3ccc(N(CCCl)CCCl)cc3)ccc2n1 | 0.49 µM | 1.18 µM | 11.28 | 0.77 µM | 1.41 µM | 5.19 µM | 0.46 µM | – | 3.7% | 4.3% | Active | 32.6% | 9.8% | 1.4% | 21.8% | Dose-dependent effect | 16.7% | Dose-dependent effect | 3.7% | 65.5%
20 | Cc1cc(Nc2ccc(F)cc2)c2cc(NC(=O)Nc3ccc(N(CCCl)CCCl)cc3)ccc2n1 | 1.06 µM | 1.01 µM | 26.19 | 2.37 µM | 7.16 µM | 11 µM | 0.42 µM | – | – | – | – | – | – | – | – | – | – | – | – | –
